The source of these data is ChEMBL document CHEMBL1151321, “Bisamides, lignans, triterpenes, and insecticidal Cyclopenta[b]benzofurans from Aglaia species” (J Nat Prod, 1998).

Assay [1] relates to Spodoptera littoralis. The experiment in a line: Insecticidal activity against Spodoptera littoralis larvae assessed as growth inhibition after 5 days. Format: functional, organism-based. A digest of the protocol: (§1)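 Larvae kept 5 days in a moist chamber at 29 °C in darkness, then survival and larval weight compared with a carrier-only control group. Run in triplicate; LC50 (survival) and EC50 (growth) from dose-response curves by probit-log analysis.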

For assay [2], the system named is Spodoptera littoralis. Put plainly: Insecticidal activity against Spodoptera littoralis larvae assessed as survival rat after 5 days. The assay is classed as functional. A digest of the protocol:
as §1

In assay [3] the test system is Lymantria dispar. Put plainly: Insecticidal activity against Lymantria dispar larvae assessed as mean weight of surviving larvae after 8 days. The assay is classed as functional, organism-based. The method, boiled down: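 Freshly hatched larvae (n = 10) from a laboratory colony reared on wheat germ-casein diet, fed diet spiked with 1 μg – 100 μg/g fresh wt of compound. Kept 8 days in a moist chamber at 26 °C in darkness. Mean weight of surviving larvae compared with controls. Commercial azadirachtin (>96%) as positive control. Three replicates; LC50/EC50 from dose-response curves by probit-log analysis.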

Regarding `C/C=C(\C)C(=O)O[C@H]1C[C@@H](OC(C)=O)[C@@]2(C(=O)OC)CO[C@H]3[C@@H](O)[C@@](C)([C@]45O[C@@]4(C)[C@@H]4C[C@H]5O[C@@H]5OC=C[C@@]54O)[C@H]4[C@]1(CO[C@]4(O)C(=O)OC)[C@@H]32` [AZADIRACHTIN A], the figures for the EC50 in assay [1] and in assay [3] were 0.11 µg/g and 0.6 µg/g, respectively. The LC50 in assay [2] turned out to be 6.1 µg/g.

`COC(=O)[C@H]1[C@@H](O)[C@@]2(O)c3c(cc4c(c3OC)OCO4)O[C@@]2(c2ccc(OC)cc2)[C@@H]1c1ccccc1` [PANNELLIN]: the EC50 in assay [1] amounted to 0.24 µg/g; in assay [3] it was 1.4 µg/g. In addition, the LC50 in assay [2] worked out at 2.1 µg/g.

With `CC(=O)N(CCCCNC(=O)/C=C/c1ccccc1)C(=O)CCc1ccccc1` [EDULIMIDE], the EC50 in assay [1] is above 250 µg/g. In assay [2], the LC50 was above 250 µg/g.

With `COC(=O)[C@H]1[C@@H](OC(C)=O)[C@@]2(O)c3c(cc4c(c3OC)OCO4)O[C@@]2(c2ccc(OC)cc2)[C@@H]1c1ccccc1`, the EC50 in assay [1] came to 1.2 µg/g. In addition, the LC50 in assay [2] was found to be 12.2 µg/g.

On to `CC(C)(O)C(=O)NC1CCCN1C(=O)/C=C/c1ccccc1` (stereo unspecified) [PIRIFERINOL], for which the EC50 in assay [1] is above 250 µg/g. Also, the LC50 in assay [2] was above 250 µg/g.

In the case of `COc1cc(C[C@H]2CO[C@H](c3ccc(O)c(OC)c3)[C@H]2COC(C)=O)ccc1O` [LARICIRESINOL ACETATE], the EC50 in assay [1] was above 250 µg/g. Besides, the LC50 in assay [2] is above 250 µg/g.

With `COc1ccc(C2C(=O)Oc3cc4c(c(OC)c32)OCO4)cc1` (stereo unspecified) [AGLALACTONE], the EC50 in assay [1] is above 100 µg/g. The LC50 in assay [2] was above 100 µg/g.
